Assay results from ChEMBL document CHEMBL4359877, “Identification of benzothiazinones containing an oxime functional moiety as new anti-tuberculosis agents” (Eur J Med Chem, 2019).

Columns and labels:
[1] = test system: Mycobacterium tuberculosis; test: Antimycobacterial activity against Mycobacterium tuberculosis H37Rv ATCC 27294 assessed as reduction in bacterial cell growth incubated for 7 days by microplate alamar blue assay; assay type: functional; details: H37Rv ATCC 27294, 168 h
Summary of the method: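 MABA: H37Rv or clinical MDR isolates (resistant to INH and RFP, Beijing Chest Hospital patients) grown to late log phase in 7H9 with glycerol, Tween 80 and ADC, washed, filtered and frozen. Two-fold compound dilutions with 2 × 10⁵ CFU per well, 37 °C; Alamar blue plus Tween 80 added on day 7, fluorescence (ex 530/em 590) read after 16–24 h. MIC = lowest concentration giving ≥90% fluorescence reduction versus mean of bacterium-only controls; RIF and INH as positive controls.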

[2] = Cytotoxicity against African green monkey Vero cells assessed as reduction in cell viability; assay type: cell-based; details: chlorocebus sabaeus
[3] = Half life in ICR mouse at 25 mg/kg, po measured upto 24 hrs by HPLC analysis; assay type: ADME, organism-based; details: in vivo
Summary of the method: (§1)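 Female SPF ICR mice, 18–22 g, fasted overnight, 3 per group; single oral dose 25 mg/kg as suspension in 0.5% CMC. Jugular vein blood drawn at 0.25, 0.5, 1, 2, 4, 6, 8 and 24 h; serum deproteinised with acetonitrile, dried, redissolved and quantified by HPLC. AUC, t1/2, Cmax and Tmax taken directly from concentration–time data.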

[4] = Tmax in ICR mouse at 25 mg/kg, po measured upto 24 hrs by HPLC analysis; assay type: ADME, organism-based; details: in vivo; summary of the method: as §1
[5] = Cmax in ICR mouse at 25 mg/kg, po measured upto 24 hrs by HPLC analysis; assay type: ADME, organism-based; parameters: dose 25 mg/kg, route oral; details: in vivo; summary of the method: as §1
[6] = AUC (0 to infinity) in ICR mouse at 25 mg/kg, po measured upto 24 hrs by HPLC analysis; assay type: ADME, organism-based; parameters: dose 25 mg/kg, time infinity, route oral; details: in vivo; summary of the method: as §1
[7] = MRT in ICR mouse at 25 mg/kg, po measured upto 24 hrs by HPLC analysis; assay type: ADME, organism-based; details: in vivo; summary of the method: as §1
[8] = test system: Mycobacterium tuberculosis; test: Antituberculosis activity against Mycobacterium tuberculosis H37Rv infected in BALB/C mouse assessed as colony forming unit in lungs at 25 mg/kg, po administered once daily via gavage for 5 days per week for 3 weeks starting from 10 days post-infection (reference value: 6.44 +/- 0.34); assay type: functional
[9] = test system: Mycobacterium tuberculosis; test: Antimycobacterial activity against Mycobacterium tuberculosis H37Rv assessed as reduction in bacterial cell growth at 32 ug/ml by Low-oxygen recovery assay; assay type: functional
[10] = test system: Mycobacterium tuberculosis; test: Antimycobacterial activity against Mycobacterium tuberculosis H37Rv assessed as reduction in bacterial cell growth by Low-oxygen recovery assay; assay type: functional
CYP1A2 = target: T1, CYP1A2 (Homo sapiens, UniProt P05177); test: Inhibition of CYP1A2 (unknown origin); assay type: ADME
T1 sequence (P05177 whole entry): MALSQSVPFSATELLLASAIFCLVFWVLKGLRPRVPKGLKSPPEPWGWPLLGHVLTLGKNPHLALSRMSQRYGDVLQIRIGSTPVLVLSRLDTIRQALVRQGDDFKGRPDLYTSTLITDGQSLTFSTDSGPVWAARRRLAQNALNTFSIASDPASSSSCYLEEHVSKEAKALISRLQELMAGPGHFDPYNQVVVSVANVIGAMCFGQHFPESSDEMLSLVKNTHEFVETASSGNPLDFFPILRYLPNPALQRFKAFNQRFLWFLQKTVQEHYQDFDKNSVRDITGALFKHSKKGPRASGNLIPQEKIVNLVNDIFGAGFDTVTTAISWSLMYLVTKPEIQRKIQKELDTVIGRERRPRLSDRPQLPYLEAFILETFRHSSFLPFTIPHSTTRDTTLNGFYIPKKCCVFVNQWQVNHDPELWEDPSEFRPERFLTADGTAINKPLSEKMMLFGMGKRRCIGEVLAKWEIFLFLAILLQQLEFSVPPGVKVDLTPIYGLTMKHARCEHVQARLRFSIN

CYP2D6 = CYP2D6 (Homo sapiens, UniProt P10635); test: Inhibition of CYP2D6 (unknown origin); assay type: ADME
Sequence of CYP2D6 (P10635 whole entry): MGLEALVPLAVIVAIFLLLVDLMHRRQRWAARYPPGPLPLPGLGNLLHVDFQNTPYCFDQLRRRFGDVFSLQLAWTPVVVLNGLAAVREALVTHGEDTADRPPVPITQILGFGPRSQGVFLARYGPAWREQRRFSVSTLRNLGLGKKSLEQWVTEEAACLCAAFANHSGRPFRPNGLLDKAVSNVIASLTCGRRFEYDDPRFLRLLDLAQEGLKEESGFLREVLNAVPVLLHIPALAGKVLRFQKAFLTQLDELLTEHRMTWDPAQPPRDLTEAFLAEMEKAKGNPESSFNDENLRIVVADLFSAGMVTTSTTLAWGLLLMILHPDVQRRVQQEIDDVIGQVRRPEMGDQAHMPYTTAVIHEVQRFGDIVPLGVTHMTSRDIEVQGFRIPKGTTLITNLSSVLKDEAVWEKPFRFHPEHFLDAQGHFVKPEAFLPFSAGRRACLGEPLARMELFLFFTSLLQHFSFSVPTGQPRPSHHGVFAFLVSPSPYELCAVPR

CYP3A4 = CYP3A4 (Homo sapiens, UniProt P08684); test: Inhibition of CYP3A4 (unknown origin); assay type: ADME
Sequence of CYP3A4 (P08684 whole entry): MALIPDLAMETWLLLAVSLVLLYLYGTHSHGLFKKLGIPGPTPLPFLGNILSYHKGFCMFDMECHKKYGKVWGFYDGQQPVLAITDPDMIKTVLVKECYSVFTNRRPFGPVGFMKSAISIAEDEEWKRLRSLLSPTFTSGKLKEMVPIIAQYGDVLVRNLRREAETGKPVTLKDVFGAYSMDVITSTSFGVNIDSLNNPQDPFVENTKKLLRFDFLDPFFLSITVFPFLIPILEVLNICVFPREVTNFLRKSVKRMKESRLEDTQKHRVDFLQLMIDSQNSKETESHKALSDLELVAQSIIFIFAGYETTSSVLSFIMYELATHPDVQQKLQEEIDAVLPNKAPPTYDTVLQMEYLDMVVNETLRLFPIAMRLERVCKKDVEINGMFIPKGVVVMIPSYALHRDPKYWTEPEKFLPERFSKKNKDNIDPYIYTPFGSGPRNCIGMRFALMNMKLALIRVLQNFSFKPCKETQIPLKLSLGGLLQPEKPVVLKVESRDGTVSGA

CYP2C9 = CYP2C9 (Homo sapiens, UniProt P11712); test: Inhibition of CYP2C9 (unknown origin); assay type: ADME
Sequence of CYP2C9 (P11712 whole entry): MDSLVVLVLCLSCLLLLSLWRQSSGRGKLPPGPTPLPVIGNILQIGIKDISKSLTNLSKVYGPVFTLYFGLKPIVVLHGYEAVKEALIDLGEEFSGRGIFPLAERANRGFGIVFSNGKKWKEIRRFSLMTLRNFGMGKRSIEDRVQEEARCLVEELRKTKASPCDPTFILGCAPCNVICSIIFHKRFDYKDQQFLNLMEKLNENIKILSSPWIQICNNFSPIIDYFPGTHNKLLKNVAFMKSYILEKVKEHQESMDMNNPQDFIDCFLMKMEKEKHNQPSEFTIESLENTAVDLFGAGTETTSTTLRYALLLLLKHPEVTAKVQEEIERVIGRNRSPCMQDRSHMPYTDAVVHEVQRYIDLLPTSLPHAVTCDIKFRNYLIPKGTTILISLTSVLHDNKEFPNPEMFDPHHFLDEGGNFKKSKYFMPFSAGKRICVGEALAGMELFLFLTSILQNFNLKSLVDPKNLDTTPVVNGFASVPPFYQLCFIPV

Cytochrome P450 2C19 = Cytochrome P450 2C19 (Homo sapiens, UniProt P33261); test: Inhibition of CYP2C19 (unknown origin); assay type: ADME
Sequence of Cytochrome P450 2C19 (P33261 whole entry): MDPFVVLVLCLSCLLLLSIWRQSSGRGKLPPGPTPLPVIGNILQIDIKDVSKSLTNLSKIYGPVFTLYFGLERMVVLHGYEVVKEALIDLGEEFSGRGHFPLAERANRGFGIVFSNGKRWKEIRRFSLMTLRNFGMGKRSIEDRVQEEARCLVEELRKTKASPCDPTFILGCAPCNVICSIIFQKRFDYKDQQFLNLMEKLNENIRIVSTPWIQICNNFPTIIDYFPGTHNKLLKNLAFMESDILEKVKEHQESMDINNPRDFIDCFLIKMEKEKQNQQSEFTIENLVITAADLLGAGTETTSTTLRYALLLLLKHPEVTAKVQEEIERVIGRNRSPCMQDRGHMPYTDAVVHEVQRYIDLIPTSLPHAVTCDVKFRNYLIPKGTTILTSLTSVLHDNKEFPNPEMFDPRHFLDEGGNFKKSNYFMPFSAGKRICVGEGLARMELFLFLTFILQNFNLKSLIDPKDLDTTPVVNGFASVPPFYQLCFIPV

[11] = target: Voltage-gated inwardly rectifying potassium channel KCNH2 (Homo sapiens, UniProt Q12809); test: Inhibition of human ERG transfected in HEK293 cells by whole-cell patch clamp method; assay type: cell-based; details: hek293
Sequence of Voltage-gated inwardly rectifying potassium channel KCNH2 (Q12809 whole entry): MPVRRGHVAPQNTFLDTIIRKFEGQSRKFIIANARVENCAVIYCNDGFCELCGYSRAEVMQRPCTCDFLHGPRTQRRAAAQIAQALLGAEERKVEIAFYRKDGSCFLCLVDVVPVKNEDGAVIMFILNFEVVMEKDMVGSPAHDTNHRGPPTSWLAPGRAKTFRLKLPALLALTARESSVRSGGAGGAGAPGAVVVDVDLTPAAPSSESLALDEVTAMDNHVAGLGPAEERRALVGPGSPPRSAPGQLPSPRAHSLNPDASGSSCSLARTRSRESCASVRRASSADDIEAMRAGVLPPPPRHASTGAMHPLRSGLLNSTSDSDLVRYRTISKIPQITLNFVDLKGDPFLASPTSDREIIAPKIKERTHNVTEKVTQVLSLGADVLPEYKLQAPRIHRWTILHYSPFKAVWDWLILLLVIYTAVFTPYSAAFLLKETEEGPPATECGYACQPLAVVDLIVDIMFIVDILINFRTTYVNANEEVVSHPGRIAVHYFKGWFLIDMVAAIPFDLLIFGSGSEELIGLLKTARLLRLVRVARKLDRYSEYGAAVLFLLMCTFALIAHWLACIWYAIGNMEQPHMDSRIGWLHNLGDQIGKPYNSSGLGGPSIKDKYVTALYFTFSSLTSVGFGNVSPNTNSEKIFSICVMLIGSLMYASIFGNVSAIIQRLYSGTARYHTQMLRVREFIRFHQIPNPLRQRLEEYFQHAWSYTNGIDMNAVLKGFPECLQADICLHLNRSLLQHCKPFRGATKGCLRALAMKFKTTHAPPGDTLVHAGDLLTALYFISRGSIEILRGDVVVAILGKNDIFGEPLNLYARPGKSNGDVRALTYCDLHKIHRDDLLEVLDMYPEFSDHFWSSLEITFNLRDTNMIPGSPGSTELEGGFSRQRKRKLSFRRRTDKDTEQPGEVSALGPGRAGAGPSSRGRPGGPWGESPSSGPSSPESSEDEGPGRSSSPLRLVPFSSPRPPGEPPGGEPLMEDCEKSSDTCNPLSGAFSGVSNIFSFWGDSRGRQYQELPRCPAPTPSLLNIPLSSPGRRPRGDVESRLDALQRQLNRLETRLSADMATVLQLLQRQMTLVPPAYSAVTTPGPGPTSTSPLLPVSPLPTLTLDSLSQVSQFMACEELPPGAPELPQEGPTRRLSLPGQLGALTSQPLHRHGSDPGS

[12] = Mutagenicity in Salmonella typhimurium TA100 in absence of S9 fraction by mini-Ames test; assay type: toxicity; details: salmonella enterica subsp. enterica serovar typhimurium
[13] = Mutagenicity in Salmonella typhimurium TA102 in absence of S9 fraction by mini-Ames test; assay type: toxicity; details: salmonella enterica subsp. enterica serovar typhimurium
[14] = Mutagenicity in Salmonella typhimurium TA100 in presence of S9 fraction by mini-Ames test; assay type: toxicity, subcellular; details: salmonella enterica subsp. enterica serovar typhimurium
[15] = Mutagenicity in Salmonella typhimurium TA102 in presence of S9 fraction by mini-Ames test; assay type: toxicity, subcellular; details: salmonella enterica subsp. enterica serovar typhimurium
[16] = Acute toxicity in Sprague-Dawley rat assessed as death at 2 g/kg, po measured continuously for first 4 hrs followed by every 1 hr for next 24 hrs and subsequent 8 hrs interval for 7 days; assay type: organism-based; details: in vivo, 2000 mg/kg
Summary of the method: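 SD rats, 180–220 g, randomised, ten per group, food withheld overnight. Single oral dose of 2 g/kg suspended in 5% CMC; controls given vehicle only. Watched continuously for 4 h, hourly for the next 24 h, then every 8 h through day 7 for deaths or changes. Read-out is survivors/total at 7 days.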

[17] = test system: Mycobacterium tuberculosis; test: Antituberculosis activity against Mycobacterium tuberculosis H37Rv infected in BALB/C mouse assessed as reduction in log10CFU in lungs at 25 mg/kg, po administered once daily for 5 days per week for a total of 3 weeks started on day 10 post-infection; assay type: functional

CCON=C1CCC(CN2CCN(c3nc(=O)c4cc(C(F)(F)F)cc([N+](=O)[O-])c4s3)CC2)CC1 (configuration not stated)
MIC90 [1]: < 0.016 µg/mL | CC50 [2]: > 64 µg/mL | half-life [3]: 2.29 h | Tmax [4]: 0.25 h | Cmax [5]: 15200 ng/mL | AUC(0-inf) [6]: 40600 ng·h/mL | MRT [7]: 2.3 h | Activity [8]: 2 log10CFU | inhibition at 32 µg/mL [9]: 79% | MIC [10]: > 32 µg/mL | IC50 (CYP1A2): > 10 µM | IC50 (CYP2D6): > 10 µM | IC50 (CYP3A4): > 10 µM | IC50 (CYP2C9): > 10 µM | IC50 (Cytochrome P450 2C19): > 10 µM | IC50 [11]: 38.9 µM | Activity [12]: Non-Toxic | Activity [13]: Non-Toxic | Activity [14]: Non-Toxic | Activity [15]: Non-Toxic | Activity [16]: Non-Toxic | Activity [17]: 4.44 log10CFU
